Assay [1] deals with Somatostatin receptor type 3 (Homo sapiens, UniProt P32745). The assay is described as follows: Binding assay at human somatostatin receptor 3 (hsst3) expressed in CCL-39 cells using LTT-CST-14-(Tyr10) as radioligand. In a few lines:
(§1)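 Chinese hamster lung fibroblast CCL39 cells stably expressing each hsst receptor; crude membrane homogenates in 10 mM HEPES pH 7.5, 0.5% BSA, 5 mM MgCl2, 5 mg/mL bacitracin. Vacuum filtration, bound radioactivity counted. Triplicate curves fitted by nonlinear regression; pKD reported.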

In assay [2] the target is Somatostatin receptor type 2 (Homo sapiens, UniProt P30874). Nature of the assay: Binding assay at human somatostatin receptor 2 (hsst2) expressed in CCL-39 cells using LTT-CST-14-(Tyr10) as radioligand. In short, it runs like this:
as §1

In assay [3] the target is Somatostatin receptor type 1 (Homo sapiens, UniProt P30872). The assay is described as follows: Binding assay at human somatostatin receptor 1 (hsst1) expressed in CCL-39 cells using LTT-CST-14-(Tyr10) as radioligand. In short, it runs like this: as §1
Assay [4] concerns the target Somatostatin receptor type 5 (Homo sapiens, UniProt P35346). The assay is described as follows: Binding assay at human somatostatin receptor 5 (hsst5) expressed in CCL-39 cells using LTT-CST-14-(Tyr10) as radioligand. In short, it runs like this: as §1
The target in assay [5] is Somatostatin receptor type 4 (Homo sapiens, UniProt P31391). The assay is described as follows: Binding assay at human somatostatin receptor 4 (hsst4) expressed in CCL-39 cells using LTT-CST-14-(Tyr10) as radioligand. In short, it runs like this: as §1

As usually defined, the Kd is the equilibrium constant for the complex coming apart. A low value points to higher affinity.

SMILES strings stand for the structures. Residues, ends and D or L forms follow the SMILES beside them.

Chain of Somatostatin receptor type 4 (P31391 whole entry): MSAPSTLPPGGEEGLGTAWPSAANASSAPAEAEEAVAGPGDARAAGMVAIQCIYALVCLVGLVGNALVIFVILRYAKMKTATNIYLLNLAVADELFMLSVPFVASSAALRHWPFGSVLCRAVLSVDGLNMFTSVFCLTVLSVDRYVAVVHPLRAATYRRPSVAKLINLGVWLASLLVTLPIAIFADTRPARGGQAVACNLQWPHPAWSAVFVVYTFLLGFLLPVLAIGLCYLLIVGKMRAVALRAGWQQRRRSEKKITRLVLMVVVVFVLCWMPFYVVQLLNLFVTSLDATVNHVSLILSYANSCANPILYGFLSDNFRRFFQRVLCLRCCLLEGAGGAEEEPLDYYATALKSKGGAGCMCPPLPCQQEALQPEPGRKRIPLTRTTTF
Chain of Somatostatin receptor type 5 (P35346 whole entry): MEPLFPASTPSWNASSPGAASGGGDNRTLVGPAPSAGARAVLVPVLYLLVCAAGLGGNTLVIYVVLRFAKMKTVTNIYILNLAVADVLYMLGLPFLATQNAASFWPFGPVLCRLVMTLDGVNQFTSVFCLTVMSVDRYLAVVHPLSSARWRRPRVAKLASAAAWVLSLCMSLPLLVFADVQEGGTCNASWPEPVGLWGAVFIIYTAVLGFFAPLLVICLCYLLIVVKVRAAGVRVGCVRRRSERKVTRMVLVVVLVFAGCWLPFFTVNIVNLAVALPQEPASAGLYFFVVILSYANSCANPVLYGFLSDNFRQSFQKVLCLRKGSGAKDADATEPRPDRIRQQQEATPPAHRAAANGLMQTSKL
Chain of Somatostatin receptor type 3 (P32745 whole entry): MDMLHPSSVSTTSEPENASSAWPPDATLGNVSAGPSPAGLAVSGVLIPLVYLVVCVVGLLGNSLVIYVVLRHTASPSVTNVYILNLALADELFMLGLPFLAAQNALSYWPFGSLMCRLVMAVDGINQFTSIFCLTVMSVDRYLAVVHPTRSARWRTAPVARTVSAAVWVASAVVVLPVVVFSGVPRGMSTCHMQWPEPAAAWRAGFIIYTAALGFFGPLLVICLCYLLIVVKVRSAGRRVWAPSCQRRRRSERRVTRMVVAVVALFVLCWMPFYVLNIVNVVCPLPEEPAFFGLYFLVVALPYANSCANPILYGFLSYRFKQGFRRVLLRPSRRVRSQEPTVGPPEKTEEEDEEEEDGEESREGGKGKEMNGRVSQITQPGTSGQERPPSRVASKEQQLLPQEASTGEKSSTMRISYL
Chain of Somatostatin receptor type 1 (P30872 whole entry): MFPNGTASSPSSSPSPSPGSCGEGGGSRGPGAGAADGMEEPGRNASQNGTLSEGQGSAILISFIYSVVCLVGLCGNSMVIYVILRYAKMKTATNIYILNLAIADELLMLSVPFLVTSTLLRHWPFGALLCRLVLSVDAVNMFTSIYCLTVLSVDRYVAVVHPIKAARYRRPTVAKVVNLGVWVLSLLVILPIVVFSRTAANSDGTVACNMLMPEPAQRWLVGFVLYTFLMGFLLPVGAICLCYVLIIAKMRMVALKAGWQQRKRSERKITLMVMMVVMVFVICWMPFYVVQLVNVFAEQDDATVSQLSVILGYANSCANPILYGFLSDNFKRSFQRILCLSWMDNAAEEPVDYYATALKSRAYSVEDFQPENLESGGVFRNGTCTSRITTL
Chain of Somatostatin receptor type 2 (P30874 whole entry): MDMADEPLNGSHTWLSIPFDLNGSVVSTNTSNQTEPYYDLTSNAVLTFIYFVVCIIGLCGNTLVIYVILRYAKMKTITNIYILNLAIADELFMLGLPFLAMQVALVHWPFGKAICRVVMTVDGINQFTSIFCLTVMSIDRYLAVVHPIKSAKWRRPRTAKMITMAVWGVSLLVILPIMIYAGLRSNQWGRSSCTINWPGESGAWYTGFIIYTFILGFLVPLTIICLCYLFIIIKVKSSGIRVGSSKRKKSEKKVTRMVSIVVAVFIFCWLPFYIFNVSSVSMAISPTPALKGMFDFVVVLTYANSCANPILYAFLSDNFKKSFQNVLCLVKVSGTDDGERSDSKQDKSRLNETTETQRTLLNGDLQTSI

`CC(=O)N[C@H](CC(=O)NC[C@H](CCCCN)C(=O)N[C@H](CC(=O)N[C@H](CC(N)=O)Cc1ccccc1)Cc1c[nH]c2ccccc12)[C@@H](C)O`: the Kd in assay [1] was greater than 10 µM; in assay [2], greater than 10 µM; in assay [3] it was 13.2 µM; in assay [4] it was greater than 10 µM; in assay [5], 0.083 µM.
As to `CC(=O)N[C@H](CC(=O)N[C@@H](CCCCN)CC(=O)N[C@H](CC(=O)N[C@H](CC(N)=O)Cc1ccccc1)Cc1c[nH]c2ccccc12)[C@@H](C)O`, the Kd in assay [1] was greater than 10 µM; in assay [2], greater than 100 µM; in assay [3] it was greater than 100 µM; in assay [4], greater than 100 µM; in assay [5], greater than 100 µM.
Take `CC(=O)N[C@H](C(=O)N[C@@H](CCCCN)C(=O)N[C@@H](Cc1c[nH]c2ccccc12)C(=O)N[C@@H](Cc1ccccc1)C(N)=O)[C@@H](C)O` (Ac-TKWF-NH2): the Kd in assay [1] was greater than 10 µM; in assay [2], greater than 100 µM; in assay [3] it was greater than 100 µM; in assay [4], greater than 100 µM; in assay [5], greater than 10 µM.

Values taken from BindingDB's records for doi:10.1021/jm010816q (Eth Zurich, 2001).
